Test results from ChEMBL document CHEMBL4665669, “Novel tertiary sulfonamide derivatives containing benzimidazole moiety as potent anti-gastric cancer agents: Design, synthesis and SAR studies” (Eur J Med Chem, 2019).

Key:
PC-3 = assay: Anticancer activity against human PC-3 cells assessed as inhibition of cell proliferation after 48 hrs by MTT assay; format: functional, cell-based; conditions: PC-3, 48 h
Procedure, shortened: (§1)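 MTT assay with 48 h compound exposure. MTT solution was then added and incubated 4 h at 37 °C, the supernatant discarded and formazan dissolved in DMSO, with absorbance read at 490 nm. IC50 values were calculated from three independent experiments, reported as mean SD.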

MCF7 = assay: Anticancer activity against human MCF7 cells assessed as inhibition of cell proliferation after 48 hrs by MTT assay; format: functional, cell-based; conditions: MCF7, 48 h; procedure, shortened: as §1
MGC-803 = assay: Anticancer activity against human MGC-803 cells assessed as inhibition of cell proliferation after 48 hrs by MTT assay; format: functional, cell-based; conditions: MGC-803, 48 h; procedure, shortened: as §1
SGC-7901 = assay: Anticancer activity against human SGC-7901 cells assessed as inhibition of cell proliferation after 48 hrs by MTT assay; format: functional, cell-based; conditions: SGC-7901, 48 h; procedure, shortened: as §1
HGC-27 = assay: Anticancer activity against human HGC-27 cells assessed as inhibition of cell proliferation after 48 hrs by MTT assay; format: functional, cell-based; conditions: HGC-27, 48 h; procedure, shortened: as §1
GES1 = assay: Cytotoxicity against human GES1 cells assessed as inhibition of cell proliferation after 48 hrs by MTT assay; format: cell-based; conditions: GES1, 48 h
Procedure, shortened: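 Normal gastric epithelial GES-1 cells were exposed to compound for 48 h. MTT was then added for 4 h at 37 °C. Formazan was dissolved in DMSO after the supernatant was removed, and absorbance was read at 490 nm. IC50 was computed from three independent experiments, given as mean SD.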

Carbonic anhydrase 9 = Carbonic anhydrase 9 (Homo sapiens, UniProt Q16790); assay: Inhibition of recombinant human CA9 preincubated for 15 mins by phenol red dye based stopped flow CO2 hydration assay
[1] = Inhibition of HIF in human LN229 cells transfected with HRE-luc/LacZ by dual luciferase reporter gene assay; format: cell-based; conditions: LN-229

Row | Structure (SMILES) | IC50 (PC-3) | IC50 (MCF7) | IC50 (MGC-803) | IC50 (SGC-7901) | IC50 (HGC-27) | IC50 (GES1) | IC50 (Carbonic anhydrase 9) | IC50 [1]
1 | COc1cc(N(Cc2nc3ccccc3[nH]2)S(=O)(=O)c2ccccc2Cl)cc(OC)c1OC | 34.5 µM | 38.1 µM | 19.1 µM |  |  |  |  | 
2 | COc1ccc(CN(c2cc(OC)c(OC)c(OC)c2)S(=O)(=O)c2ccc(OC)c(OC)c2)cc1 | 20.1 µM | 22.7 µM | 8.31 µM |  |  |  |  | 
3 | COc1cc(N(Cc2ccc(Cl)cc2)S(=O)(=O)c2ccc(C)cc2)cc(OC)c1OC | 14.6 µM | 18.6 µM | 1.72 µM |  |  |  |  | 
4 | O=c1[nH]cc(F)c(=O)[nH]1 [FLUOROURACIL] | 18.4 µM | 17.1 µM |  | 5.54 µM | 4.28 µM | 10.2 µM |  | 
5 | COc1cc(N(Cc2nc3ccccc3[nH]2)S(=O)(=O)c2ccc(F)cc2)cc(OC)c1OC | 7.99 µM | 9.38 µM | 5.68 µM |  |  |  |  | 
6 | COc1cc(N(Cc2ccc(Br)cc2)S(=O)(=O)c2ccc(C)cc2)cc(OC)c1OC | 4.68 µM | 10.9 µM | 1.61 µM |  |  |  |  | 
7 | COc1cc(N(Cc2nc3ccccc3[nH]2)C(=O)c2ccc(C)cc2)cc(OC)c1OC | 42 µM | 49.2 µM | 30.5 µM |  |  |  |  | 
8 | Cc1ccc(N(CC(C)F)S(=O)(=O)c2ccc([N+](=O)[O-])cc2)cc1 (configuration not stated) |  |  |  |  |  |  | 0.0042 µM | 
9 | COc1ccc(S(=O)(=O)N(Cc2ccc3c(c2)OC(C)(C)C=C3)c2ccccc2)cc1OC |  |  |  |  |  |  |  | 0.59 µM
10 | COc1ccc(CN(c2cc(OC)c(OC)c(OC)c2)S(=O)(=O)c2ccc(C(C)(C)C)cc2)cc1 | 28.6 µM | 32.7 µM | 10.3 µM |  |  |  |  | 
11 | COc1cc(N(Cc2nc3ccccc3[nH]2)C(=O)c2cccc(Cl)c2)cc(OC)c1OC | > 50 µM | 34.9 µM | > 50 µM |  |  |  |  | 
12 | Cc1ccc(N(Cc2nc3ccccc3[nH]2)S(=O)(=O)c2ccc(C)cc2)cc1 | 48.9 µM | > 50 µM | 41.2 µM |  |  |  |  | 
13 | COc1cc(N(Cc2nc3ccccc3[nH]2)S(=O)(=O)c2ccc(Br)cc2)cc(OC)c1OC | 6.89 µM | 7.74 µM | 2.19 µM |  |  |  |  | 
14 | COc1cc(N(Cc2csc3ccc(Cl)cc23)S(=O)(=O)c2ccc(C)cc2)cc(OC)c1OC | 15.2 µM | 8.95 µM | 3.45 µM |  |  |  |  | 
15 | COc1cc(N(Cc2cccc(C)c2)S(=O)(=O)c2ccc(C)cc2)cc(OC)c1OC | 8.58 µM | 14.3 µM | 4.34 µM |  |  |  |  | 
16 | COc1ccc(S(=O)(=O)N(Cc2nc3ccccc3[nH]2)c2cc(OC)c(OC)c(OC)c2)cc1OC | 30.4 µM | 47.7 µM | 22.5 µM |  |  |  |  | 
17 | COc1ccc(C(=O)N(Cc2nc3ccccc3[nH]2)c2cc(OC)c(OC)c(OC)c2)cc1OC | 34.9 µM | > 50 µM | 22.4 µM |  |  |  |  | 

Row | Structure (SMILES) | IC50 (PC-3) | IC50 (MCF7) | IC50 (MGC-803) | IC50 (SGC-7901) | IC50 (HGC-27) | IC50 (GES1) | IC50 (Carbonic anhydrase 9) | IC50 [1]
18 | COc1cc(N(Cc2ccc(F)cc2)S(=O)(=O)c2ccc(C)cc2)cc(OC)c1OC | 20.7 µM | 19.2 µM | 3.75 µM |  |  |  |  | 
19 | Cc1ccc(S(=O)(=O)N(Cc2nc3ccccc3[nH]2)c2ccc(F)cc2)cc1 | 45 µM | > 50 µM | 34.6 µM |  |  |  |  | 
20 | COc1cc(N(Cc2nc3ccccc3[nH]2)S(=O)(=O)c2ccc(C(C)(C)C)cc2)cc(OC)c1OC | 29.8 µM | 33.6 µM | 24.1 µM |  |  |  |  | 
21 | COc1ccc(CN(c2cc(OC)c(OC)c(OC)c2)S(=O)(=O)c2ccc(C)cc2)cc1 | 8.22 µM | 10.1 µM | 4.34 µM |  |  |  |  | 
22 | Cc1ccc(S(=O)(=O)N(Cc2nc3ccccc3[nH]2)c2ccc(Cl)cc2)cc1 | 42.2 µM | 38.3 µM | 24.8 µM |  |  |  |  | 
23 | COc1cc(N(Cc2nc3ccccc3[nH]2)C(=O)c2ccc(Br)cc2)cc(OC)c1OC | 19.9 µM | > 50 µM | 14.6 µM |  |  |  |  | 
24 | COc1ccc(CN(c2cc(OC)c(OC)c(OC)c2)S(=O)(=O)c2ccccc2)cc1 | > 50 µM | > 50 µM | > 50 µM |  |  |  |  | 
25 | COc1ccc(N(Cc2nc3ccccc3[nH]2)S(=O)(=O)c2ccc(C)cc2)cc1OC | > 50 µM | > 50 µM | > 50 µM |  |  |  |  | 
26 | COc1cc(N(Cc2nc3ccccc3[nH]2)S(=O)(=O)c2ccccc2)cc(OC)c1OC | 25.5 µM | 27.3 µM | 12.4 µM |  |  |  |  | 
27 | COc1ccc(N(Cc2nc3ccccc3[nH]2)S(=O)(=O)c2ccc(C)cc2)cc1 | > 50 µM | > 50 µM | > 50 µM |  |  |  |  | 
28 | Cc1ccc(S(=O)(=O)N(Cc2nc3ccccc3[nH]2)c2ccccc2)cc1 | > 50 µM | 49.7 µM | 45.2 µM |  |  |  |  | 
29 | COc1ccc(CN(c2cc(OC)c(OC)c(OC)c2)S(=O)(=O)c2c(C)cc(C)cc2C)cc1 | 14.8 µM | 18.7 µM | 6.44 µM |  |  |  |  | 
30 | COc1cc(N(Cc2ccccc2)S(=O)(=O)c2ccc(C)cc2)cc(OC)c1OC | 7.81 µM | 10.2 µM | 3.57 µM |  |  |  |  | 
31 | COc1cc(N(Cc2nc3ccccc3[nH]2)C(=O)c2ccc(C(C)(C)C)cc2)cc(OC)c1OC | 46 µM | 48.8 µM | > 50 µM |  |  |  |  | 
32 | COc1cc(N(Cc2nc3ccccc3[nH]2)C(=O)c2ccccc2)cc(OC)c1OC | > 50 µM | > 50 µM | > 50 µM |  |  |  |  | 
33 | COc1cc(N(Cc2nc3ccccc3[nH]2)C(=O)c2ccc(F)cc2)cc(OC)c1OC | 21.9 µM | 45.2 µM | 23.6 µM |  |  |  |  | 
